Results published in the EternaBench riboswitch data.

Tested on: MS2 coat protein
Assay: apparent Kd, MS2 coat protein; higher = weaker binding; RNA-MaP array; FMN 200 µM where present
Method in brief: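 The apparent Kd is reported as the median of filtered per-cluster binding-curve fits. To get these curves, designs transcribed by stalled E. coli RNA polymerase on Illumina sequencing-chip clusters were titrated with SNAP-549-labelled MS2 coat protein from 0.7 or 1.5 nM, doubling to 3 µM. Titrations were run without and then with constant ligand in 100 mM Tris-HCl pH 7.5, 80 mM KCl, 4 mM MgCl2, BSA, DTT, yeast tRNA and Tween-20, and green signal was normalised to red-channel RNA signal and control-cluster median Fmax.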

[1] = designed as: OFF switch for flavin mononucleotide, no ligand
[2] = ligand present: flavin mononucleotide, designed as: OFF switch for flavin mononucleotide
[3] = designed as: ON switch for flavin mononucleotide, no ligand
[4] = ligand present: flavin mononucleotide, designed as: ON switch for flavin mononucleotide

Row | Sequence | apparent Kd [1] [nM] | apparent Kd [2] [nM] | apparent Kd [3] [nM] | apparent Kd [4] [nM]
1 | AAAGAAACAGGAUAUGUAGGCUGCGACAUGAGGAUCACCCAUGUGUCGGUAUACAGUCCUAUAGAAGGGUUAUGAC | 15.5 | 20.1 | – | –
2 | GCCUCAUAGUAGAAGGGACUAUUACAGUAAUUUUUUUAGAUUAAAUAACAUGAGGAUCACCCAUGUCAGGAUAUACUAAGAGGC | 26.4 | 37.1 | – | –
3 | CUUCAGUCAGGAUAUGUUAAUCUCGCCACUCCACGAGCCGGACAGAAGGGACAUGAGGAUCACCCAUGUUAGAC | 30 | 22.4 | – | –
4 | GCACUGGAUGUAGGAUAUCAGGACGAUAAGUCCUGAGAAGGACAUGAGGAUCACCCAUGUAACCUCUAACCAGUGCAUAAUAUA | 12.6 | 23.1 | – | –
5 | UUCGUGCAGCUUUGCUGUAUGCGUACAUGAGGAUCACCCAUGUAGGAUAUGGUAGGCUUUGCUUACUAGAAGGAUAGUGUGAUC | 97 | 40.3 | – | –
6 | UGACUCGGAGGAUAUACAUGAGGAUCACCCAUGUUUGCCGGCCGCCGAGUAACCUGGUGUAGAAGGUCGAGUGU | 20.4 | 18.9 | – | –
7 | UUGGACGUCGUAGGAUAUGUAGGAUAUUCCUACAUGAGGAUCACCCAUGUUGACAUGGAAGAAGAACAGAAGGACGAUGUCCAU | – | – | 212 | 6.04
8 | UUCAUCAAUGAAGGAUAUCUAUGUCCAACAUGAGGAUCACCCAUGUUGAGGAUCACCUAUGUGUAGGAGAAGGUCAAUAUAACU | – | – | 8.56 | 8.54
9 | UGAGCUUGAGGAUAUACAUGAGGAUCACCCAUGUUGAGCUUGAGGAUCUUCGAGUUCGGUAGAAGGCGAGUUCG | 16 | 33 | – | –
10 | CUGCUCCGUGUAGGAUAUGCAUACAACCAAUAUGCAGAAGGACAUGAGGAUCACCCAUGUAUGUUAUUAUCACGUGAAGCGUCC | 22.6 | 42.9 | – | –
11 | ACAGCACGAGGAUAUACAUGAGGAUCACCCAUGUCUGAGGGAAGGCGAACGCCCUUGUGUAGAAGGCGUUGAUC | 91.4 | 112 | – | –
12 | AAGAACUUAGGAUAUACAUGAGGAUCACCCAUGUAGCUUCACUUGGGCCUGAGCCCGUGUAGAAGGAAGAAAAU | 87.9 | 59 | – | –
13 | CUUAGACAUGAGGAUCACCCAUGUGAGGAUAUGAUGCGAUCGUGCUGACAUGAUCGCAUCAGAAGGCACAUAUG | 145 | 322 | – | –
14 | GGGUACAUCGGAGGAUAUCAUGUAAAUACAUGAGGAUCACCCAUGUCGAUGGAGACAUCGGAGAUUGAGAAGGCCGAGGUACCG | – | – | 191 | 9.91
15 | AAGUUGUCAGGAUAUCGUUAAUUUAGUUGUUUGUAUUAGUUCGAGAAGGGACAUGAGGAUCACCCAUGUUUGCA | 26.4 | 34 | – | –
16 | CUAGACAGAUCAGGAUAUCAUCGCAUGGUGCAUCCCUGUGAUUACAUGAGGAUCACCCAUGUGGAUGAGAAGGGAUUACUAUGU | 31.9 | 10.7 | – | –
17 | AUACCUUAUGAGAAGGCGGUCAUGAAACAUGAUCGAGGAUAUCAUGUAAACAUGAGGAUCACCCAUGUAUGGGUAUUAUGGUAA | – | – | 44.8 | 10.2
18 | UUGGACGUCGUAGGAUAUGUAGGAUAUUCCUACAUGAGGAUCACCCAUGUUGACAUGGAAGAAGGACAGCAGGACGAUGUCCAU | – | – | 690 | 12.9
19 | GCGUUCUUGUAGAAGGUACAAGAAAACUAUUAUUAACACAUGAAACAUGAGGAUCACCCAUGUAGUAAGGAUAUACAUGAACGC | – | – | 10.1 | 7.18
20 | GUAUCUUAUGAGAAGGCGAUCAUGAAACAUGAUCGAGGAUAUCAUGUAAACAUGAGGAUCACCCAUGUAUGGGUAUUAUGGUAC | – | – | 179 | 71.9
21 | GCCUUAUCCGUCAGGAUAUACAUUUUUUUUUUGUUGUAGAAGGGACAUGAGGAUCACCCAUGUACAUUACAUUG | 25.8 | 28.9 | – | –
22 | ACAUAAAUUCGAGGAUAUCGGUGAAAUAAUCUACGAGAAGGCGAUAAUGGUUAUAGACUUAUAGACAUGAGGAUCACCCAUGUA | – | – | 26.2 | 25.6
23 | GUUGUGUGAGGAUAUGCCUGGCCGUGUGGCCGGAUUGGGUGGCAGAAGGUACAUGAGGAUCACCCAUGUACGGG | 90.6 | 70 | – | –
24 | AAUAACAGAGGAUAUACUAUUUUAUGUGUUUGUUAUUUUAAACAUGAGGAUCACCCAUGUAGAAGGCUGAUUAA | 42 | 44.6 | – | –
25 | UUUUUUGUACAAGGAUAUCUAUUAUAUUCACGUCCUACAUGAGGAUCACCCAUGUUAUAUAUUUUAGAGAAGGUGUAUUGUCUG | – | – | 31.7 | 35.5
26 | UUUCCUGAAGGAUAUUAAGAGCCAGACAUGAGGAUCACCCAUGUUCCUACAACGAACCUCUAAGAAGGUCAGGGCU | 20.9 | 21 | – | –
27 | AAGCCCUGAGGAUAUCCCAACUCGCACAUGAGGAUCACCCAUGUCCUUCUCUGGGCUUCGGGAGAAGGCAGGUCUC | 90.3 | 305 | – | –
28 | UUCAGCUCGUGAGGAUAUACAUGUGCUGGAAACAGCAUUAUAUUUUUCACAUGAGGAUCACCCAUGUAGAAGGCACGAGCUGAG | 15.7 | 27.3 | – | –

Row | Sequence | apparent Kd [1] [nM] | apparent Kd [2] [nM] | apparent Kd [3] [nM] | apparent Kd [4] [nM]
29 | AUACAUGAGGAUCACCCAUGUUACAUGGGCUAGUUUUAACGUAGAAGGAUGUUAUUAUUAUUAGCAUAGGAUAUACAAUUUGAA | 274 | 248 | – | –
30 | AUGAGUAAAGCAGGAUAUCUAUUGUCUCAGUAACAUGAGGAUCACCCAUGUAGAGAAGGGCUAAGUCUUACUCUUCGGAGAUGA | 12.3 | 13.4 | – | –
31 | CAGACACAUCUAGGAUAUGGUGAUGCUCAAAACACAUGAGGAUCACCCAUGUAGCCUGUGUAUAAUCAGAAGGAGAACCGUGUA | – | – | 84.6 | 500
32 | AUAUCUAUGUAAGGAUAUAGAUGAUAUACGCCUCCGACAUGAGGAUCACCCAUGUUAUAUUUUGUCUAGAAGGUACAUUGUCGG | – | – | 168 | 170
33 | GUCAGCUCGUGAGGAUAUACGUCACUGCUUCGGCAGUGAAAUUUCCUCACAUGAGGAUCACCCAUGUAGAAGGCACGAGCUGAU | 11.5 | 208 | – | –
34 | UUGUUGUCAGGAUAUCGUUAAUUUAAUUGUUUGUAUUAGUUCGAGAAGGGACAUGAGGAUCACCCAUGUUUGUU | 34.5 | 73.5 | – | –
35 | AUGCUAGUGUGAGGAUAUCAACAUGAGGAUCACCCAUGUUGGAAGUACACGACAUGCGGUACAUUUGAGAAGGUACAUUAGCAU | 58.2 | 108 | – | –
36 | GCAUCCAAAGUGAGGAUAUACCUCUGGAUACAGAGGUAGAAGGCACAUGAGGAUCACCCAUGUUCCUAGGAUGC | 15.3 | 74.2 | – | –
37 | AUAGAAAGAUUAAUAUGAUUACAUGAGGAUCACCCAUGUAUAUAGGAUAUCGACGUCAAUGACGUCGAGAAGGAUAUACAUAAU | 27.6 | 90.4 | – | –
38 | AGGGAGUGAGGAUAUGCUGCUCGUCACUUGCGUGAUGAGUAGCAGAAGGUACAUGAGGAUCACCCAUGUAAAGA | 34.5 | 22.2 | – | –
39 | UGCGGAAGAGGAUAUACGUAGAACUAGGUUCAUGUAAAACUACAUGAGGAUCACCCAUGUAGAAGGCUUUCGCU | 15.9 | 20.4 | – | –
40 | GACAUUGGCAAGAAGGCAAACAUGAGGAUCACCCAUGUUCUGUAUGUAUAUUGAGGAUAUUGCCAAUGUAUGUGGAUCACCCAA | 9.44 | 8.28 | – | –
41 | GUGCAUUACGAGAAGGCGUACUGGUGAAUAUAAAACGACAAAGGUACAUGAGGAUCACCCAUGUACGAGGAUAUCGGUUUGGCU | 9.74 | 29.8 | – | –
42 | CAGCGAUAGCUGAACAAUCUAUCUGAGGAUAUUCAUGAUAAACAUGAGGAUCACCCAUGUAAUUGGGAGAAGGCAGAUAGAUUG | – | – | 441 | 19.3
43 | GACAUGGUCCAGAAGGGCUAUUUAUUUAAGUACGAUUUAGAACAGCAUAGCAGGAUAUGGCUAACAUGAGGAUCACCCAUGUUC | – | – | 19.3 | 11.9
44 | AAAGGAGGGAGGACCGUACAUGAGGAUCACCCAUGUAUAUCACAGGAUAUAGCAUGUUUAGGCAUCUAGAAGGGUGAUCGGUCA | – | – | 186 | 37.7
45 | GAGCGAAAGCUCAAUGUCGAUAGCAGAAGGACAUGUAAAUACAUGAAAACAUGAGGAUCACCCAUGUAGGAUAUGCUAUCGACU | 5.46 | 12.7 | – | –
46 | GUCCGGCGUGUAGGAUAUGGAUCCGAUUAGGAUCCAGAAGGACAUGAGGAUCACCCAUGUACAUGUAAACAGUCAUCACCGGAA | 9.2 | 57.7 | – | –
47 | GCAUCCAAAGUGAGGAUAUACCUCUGGAUACAUAGGUAGAAGGCACAUGAGGAUCACCCAUGUUCCUAGGAUGC | 31.6 | 43.1 | – | –
48 | CUGGGAUCAGUAGGAUAUGCCGGACAUGAGGAUCACCCAUGUAAGGCGUGCUUCCCUCGCGUGCGGCAGAAGGGCUGCAUCACA | 32.7 | 35.4 | – | –
49 | UAGGGCGAGUUAUGUACAAGAUACAUGAGGAUCACCCAUGUGUAGGAUAUGACCCUUAUCGCUGGUCAGAAGGGCACGAGAAUC | 74.1 | 94.2 | – | –
50 | UGCAUGCUAGGAUAUACGAAACAUUAGGGUUCGUCGUAUGAACAUGAGGAUCACCCAUGUAGAAGGAGCGUGCU | 18.4 | 34.3 | – | –
51 | AAAAAACAAGGAUAUACGGAUGAAGAUUGUCUUAAUUUUUGACAUGAGGAUCACCCAUGUAGAAGGUGUUAAAA | 198 | 342 | – | –
52 | AGCAUGCUAGGAUAUACGAAACAUUAGGGUUCGUCGUAUGAACAUGAGGAUCACCCAUGUAGAAGGAGCGUGCA | 18 | 36.2 | – | –
53 | CUGAAGUCAGGAUAUUGUUAAUUUAGUUGUUUGUAUUAGUUCGAGAAGGGACAUGAGGAUCACCCAUGUAAGUC | 32 | 27.1 | – | –
54 | CAGCGAUAGCUGAACAAUCUAUCUGAGGAUAUUCAUAAAACAUGAGGAUCACCCAUGUAAAAUUGGGAGAAGGCAGAUAGAUUG | – | – | 12.6 | 4.69
55 | UGGUACAUCAUAGGAUAUCGUGUGUAAACAUGAGGAUCACCCAUGUCAUACGAGAGUAUGUCGAUCGAGAAGGAUGAUGUACCU | – | – | 31.2 | 17.2
